Assay outcomes deposited in PubChem by several laboratories.
Runt-CBFb FRET = Runt domain-CBFb interaction inhibition; Cerulean-Runt/Venus-CBFb FRET ratio 530/480, 1 h; inhibition, % at 20 µM; 0.46% of 220,000 active;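 active means inhibition over about 50% at 20 µM in the single-dose screen, limit read from the data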
Target sequence (Q01196 whole entry, looked up, the tested form may be a part): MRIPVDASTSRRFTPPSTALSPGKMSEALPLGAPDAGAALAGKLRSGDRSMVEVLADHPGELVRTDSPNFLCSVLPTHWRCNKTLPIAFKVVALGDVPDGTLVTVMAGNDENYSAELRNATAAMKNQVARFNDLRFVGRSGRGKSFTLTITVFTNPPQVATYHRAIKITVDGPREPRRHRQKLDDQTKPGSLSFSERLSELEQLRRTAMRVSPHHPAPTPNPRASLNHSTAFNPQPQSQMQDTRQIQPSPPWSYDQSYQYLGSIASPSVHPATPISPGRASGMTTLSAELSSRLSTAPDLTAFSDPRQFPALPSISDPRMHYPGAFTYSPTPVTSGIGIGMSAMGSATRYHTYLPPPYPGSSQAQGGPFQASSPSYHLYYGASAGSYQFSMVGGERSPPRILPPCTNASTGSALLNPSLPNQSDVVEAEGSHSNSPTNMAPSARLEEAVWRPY
Target sequence (Q13951 whole entry, looked up, the tested form may be a part): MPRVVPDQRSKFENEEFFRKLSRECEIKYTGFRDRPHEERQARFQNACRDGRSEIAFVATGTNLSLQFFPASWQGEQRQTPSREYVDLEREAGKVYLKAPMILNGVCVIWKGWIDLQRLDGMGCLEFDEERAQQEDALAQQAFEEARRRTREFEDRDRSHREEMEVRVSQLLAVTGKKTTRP
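Measured by: fluorescence energy transfer, 422 nm excitation, 530/480 nm emission; Assay system: Cerulean-Runt domain; Medium: Tris pH 7.5 buffer with BSA; Measure: loss of energy transfer signal; Controls: 5 µM unlabeled CBFb as full-inhibition high control; Incubation: protein complex preformed 1 h, compound exposure 1 h, room temperature, dark.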
Runt-SMMHC FRET = blocks binding of human RUNX1 Runt domain to CBFb-SMMHC; Cerulean-Runt/Venus-CBFb-SMMHC FRET ratio 530/480, 1 h; 0.74% of 220,000 active; inhibition, % at 20 µM; Q01196+Q13951; AID 1434;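 active means mean inhibition across duplicate retests at 20 µM reaching about 50%, limit read from the data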;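 further: inhibitors lower the FRET ratio by blocking Runt binding to CBFb-SMMHC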
Hck-Nef inh = human Hck-Nef kinase inhibition; 0.68% of 220,000 active; AID 463187; inhibition, % at 20 µM; Recombinant Hck-YEEI plus Nef, Z-Lyte FRET kinase assay;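 active means Hck-Nef kinase inhibition above about 50%, limit read from the data; inactive means inhibition below that limit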
Pemphigus Ab inh = blocks pemphigus antibody binding to human desmoglein-3; P32926; DSG3-coupled beads, scFv-anti-DSG3-GFP binding, flow cytometry; hits give low values; binding (percent of control), % at 10 µM; 0.48% of 310,000 active;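 active means binding more than 3 SD below its plate's average and above zero; inconclusive means below that plate limit but binding exactly zero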;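 further: hits lower antibody fragment binding to DSG3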
RanGTP-Impb inh = disruptors of Ran-importin-beta complex formation – biochemical, FRET, CFP-Ran, YFP-importin-beta, homogeneous, primary screen. 1.1% of 300,000 active. cell-free CFP-Ran/YFP-importin-beta FRET ratio. inhibition, % (test concentration not listed). AID 2216;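 active means more than half of the replicate wells show a fall in the fluorescence ratio signal beyond about 16%, limit read from the data, passing the limit was not always enough; inconclusive means exactly half of the replicate wells pass the set limit; inactive means fewer than half of replicates pass the limit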
p-CIP stab down = lowers stability of the mouse p/CIP coactivator protein | F442A p/CIP-EGFP cells, EGFP fluorescence, 16 h | decrease of EGFP signal, % at 10 µM | 0.01% of 290,000 active | AID 1984;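 active means EGFP signal decrease of at least 30% at 10 µM or well 3 SD below plate mean, unless failing retest; inactive means the rest, including hits failing retest or dose response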
Hits are given with their value; i = inactive; ? = inconclusive; nt = no result given. Sampled rows, rich in hits. Any-hit rate of the full collection: about 2.1%.

SMILES	Runt-CBFb FRET	Runt-SMMHC FRET	Hck-Nef inh	Pemphigus Ab inh	RanGTP-Impb inh	p-CIP stab down
CCC(NC(=O)OCc1ccccc1)C(=O)Oc1ccc2ccc(=O)oc2c1 (configuration not stated)	nt	nt	nt	i	21.5	i
N#Cc1c(NC(=S)NC(=O)c2ccccc2)sc2c1CCCC2	i	i	i	i	i	i
Nc1cc(=O)[nH]c(SCC(=O)Nc2cccc(Cl)c2)n1	i	i	i	i	?	i
C=CCOC(=O)C(C#N)c1nc2ccccc2nc1N1CCN(Cc2ccccc2)CC1 (configuration not stated)	i	68.0	i	nt	nt	i
C=CCn1c(SCc2ccc(F)cc2)nc2c1c(=O)[nH]c(=O)n2C	i	i	i	i	i	i
Cc1ccc(NC(=O)Cn2nc(-c3ccccc3)nc2-c2ccccc2)c(C)c1	i	i	i	i	i	i
CCCc1nc2c(=O)n(C)c(=O)[nH]c2n1C	122	114	i	i	108	i
Cc1cccc(S(=O)(=O)c2c(N)n(Cc3ccco3)c3nc4ccccc4nc23)c1	i	nt	i	i	18	i
Fc1ccc2nc(C3CCCCN3Cc3nc(CC4CC4)no3)[nH]c2c1 (configuration not stated)	i	i	i	2.2	i	i
COC(=O)c1c(NC(=O)c2ccco2)sc2c1CCC2	i	i	i	nt	i	i
COc1ccc(CN(CC(=O)NCc2ccco2)C(=O)CNS(=O)(=O)c2ccc(C)cc2)cc1	nt	nt	nt	i	i	i
Clc1cncc(Cl)c1NNc1c2ccccc2nc2ccccc12	128	83	i	i	23	i
CCOc1ccc2nc(SCC(=O)NCC3CCCO3)c(C#N)cc2c1 (configuration not stated)	nt	nt	nt	i	i	i
COc1ccc(NC(=O)CCn2c(=S)[nH]c3ccccc3c2=O)cc1Cl	nt	nt	nt	82	nt	nt
CN1/C(=C\C(=O)c2ccco2)C(C)(C)c2ccccc21	i	79	i	i	i	i
O=C(CSC(=S)N1CCOCC1)Nc1nc(=O)c2ccccc2s1	i	i	i	nt	i	i
O=C(NCCCCCCNC(=O)OCc1ccccc1)OCc1ccccc1	nt	nt	nt	6.8	nt	nt
CC1(C)Cc2c(cnn2-c2ccc(F)cc2)C(NC(=O)CCN2CCCCC2=O)C1 (configuration not stated)	nt	nt	nt	i	i	i
CCn1c(CSc2nc3ccccc3[nH]2)nc2cc(C(=O)O)ccc21	i	i	i	i	i	i
Cc1cc(NCCCOC(C)C)n2c(nc3ccccc32)c1C#N	nt	nt	nt	i	26	i
O=C(COC(=O)CSc1ccc(Cl)cc1)Nc1ccc2[nH]c(=O)[nH]c2c1	nt	nt	nt	99	nt	nt
CCc1ccc(-c2cn3nc(C)c(C)nc3n2)cc1	nt	i	i	i	107	i
C=CCn1c2ccccc2c(=O)c2cc(C#Cc3ccsc3)ccc21	nt	nt	nt	nt	24	i
COc1cc(Sc2ccc(C)cc2)c(OC)cc1N	i	i	i	80.1	i	i
Cc1c(NC(=S)N/N=C/c2cccc(O)c2)c(=O)n(-c2ccccc2)n1C	i	i	i	i	i	i
SMILES	Runt-CBFb FRET	Runt-SMMHC FRET	Hck-Nef inh	Pemphigus Ab inh	RanGTP-Impb inh	p-CIP stab down
CC(C)(C)OC(=O)NCCCC1=CC2=CC(=O)C(C)(OC(=O)C3CCCC3)C(=O)C2=CO1 (configuration not stated)	nt	nt	nt	nt	i	nt
Cc1nc(Nc2cc(F)ccc2C)c2nnn(Cc3ccccc3)c2n1	nt	nt	nt	i	i	i
C/C(=N\NC(=O)c1ccccc1Cl)c1ccccn1	nt	nt	nt	61	i	i
CC(NC(=O)c1cccnc1Sc1ccccc1)c1ccc(S(N)(=O)=O)cc1 (configuration not stated)	nt	nt	nt	i	i	i
Cc1cc(N2CCN(C3CCCC3)CC2)n2c(nc3ccccc32)c1C#N	i	53	i	i	i	i
O=[N+]([O-])c1cccc(NC(=S)N2CCOCC2)c1	i	i	i	i	68.4	i
Cc1ccccc1C(=O)N1CCC(C(=O)Nc2cc(C(F)(F)F)ccc2N2CCCC2)CC1	nt	nt	nt	i	i	nt
CSCC(C)N1CCC(n2nccc2NC(=O)c2ccccc2C)CC1 (configuration not stated)	nt	nt	nt	i	21	i
Cc1cccn2c(=O)c3cc(S(=O)(=O)c4ccccc4)c(=N)n(CC4CCCO4)c3nc12 (configuration not stated)	i	81	i	nt	158	i
COC(=O)c1c(NC(=O)c2ccccc2C(=O)O)sc2c1CCCC2	nt	nt	nt	i	nt	nt
CCC1(CCC(C)C)SC(N)=NC1=O (configuration not stated)	nt	nt	nt	i	nt	nt
CCC(CC)C(=O)N(c1ccc(F)cc1)C1C=CS(=O)(=O)C1 (configuration not stated)	i	i	i	82.9	i	i
Cc1ccc(C(=O)O)cc1-c1ccc(/C=C2\SC(=O)N(CC(=O)Nc3ccccc3)C2=O)o1	i	i	i	i	24	i
Cc1ccc(NC(=O)CN2C(=O)S/C(=C\c3ccc(-c4cccc(C(=O)O)c4C)o3)C2=O)cc1	i	i	i	nt	42	i
CCN(CC)C(=O)Cn1cc([N+](=O)[O-])cc1[N+](=O)[O-]	nt	nt	nt	i	nt	nt
Cc1cccc(N2C(=O)CSC23CCCCC3)c1	i	i	i	i	i	i
O=C(C1CCN(S(=O)(=O)c2c(Cl)cccc2Cl)CC1)N1CCCCCCC1	nt	nt	nt	i	i	nt
CC(C)CNC(=O)C(=O)NCc1ccccn1	i	i	i	15.5	i	i
CS(=O)(=O)N1CCN(c2ccc([N+](=O)[O-])c(NCc3cccnc3)c2)CC1	i	i	i	24.8	i	i
Cc1ccc(-c2onc3ccc(C=O)cc23)cc1	i	i	i	i	23	i
Cn1nccc1C(=O)Nc1sc2c(c1C#N)CCCC2	nt	nt	nt	i	i	i
COc1cc(/C=N/NC(=S)NCC2CCCO2)cc(OC)c1OC (configuration not stated)	i	i	i	84	?	i
